Assay results taken from ChEMBL document CHEMBL4321820, “Identification and Optimization of Mechanism-Based Fluoroallylamine Inhibitors of Lysyl Oxidase-like 2/3” (J Med Chem, 2019).
Each block holds one molecule with its values, some of them ahead of it. Activity calls are given as the source filed them. The calls are words filed in the database; no cut-off is given here.

Columns and labels:
Mus musculus = assay: Antifibrotic activity in bleomycin-induced C57BL/6 mouse model of lung fibrosis assessed as reduction in Ashcroft score at 15 mg/kg, ip administered on day 7 to 27 measured on day 28 by H and E staining based microscopy; type: functional, organism-based
How it was run: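 Female C57BL/6 mice, 6-8 weeks old, under isoflurane received intranasal bleomycin sulphate 0.05 U/mouse in PBS; controls got PBS. Once-daily i.p. treatment days 7-27, n=12/group; imatinib 50 mg/kg i.p. as comparator. Sacrifice at day 28; lung fibrosis scored by Ashcroft score.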

[1] = target: T1, Amine oxidase [flavin-containing] B (Homo sapiens, UniProt P27338); assay: Inhibition of recombinant human MAOB expressed in baculovirus infected in BTI cells using benzylamine as substrate preincubated with enzyme for 30 mins followed by substrate addition and measured every 2.5 mins for 30 mins by Amplex-Red oxidation assay
T1 sequence (P27338 whole entry): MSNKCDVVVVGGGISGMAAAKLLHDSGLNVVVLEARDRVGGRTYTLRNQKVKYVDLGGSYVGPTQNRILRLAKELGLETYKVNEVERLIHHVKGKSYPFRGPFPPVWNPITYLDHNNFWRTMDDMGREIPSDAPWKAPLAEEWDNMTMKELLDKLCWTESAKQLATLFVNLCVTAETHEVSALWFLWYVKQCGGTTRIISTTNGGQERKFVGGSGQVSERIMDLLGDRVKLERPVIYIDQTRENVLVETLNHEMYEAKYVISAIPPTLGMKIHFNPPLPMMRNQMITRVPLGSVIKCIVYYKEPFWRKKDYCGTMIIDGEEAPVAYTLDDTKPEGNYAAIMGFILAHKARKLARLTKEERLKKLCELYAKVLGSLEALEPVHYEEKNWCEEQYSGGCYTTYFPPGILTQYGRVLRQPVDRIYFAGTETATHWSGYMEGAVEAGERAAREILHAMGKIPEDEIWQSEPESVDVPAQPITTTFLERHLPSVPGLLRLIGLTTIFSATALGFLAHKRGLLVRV

[2] = target: T2, Amine oxidase [flavin-containing] A (Homo sapiens, UniProt P21397); assay: Inhibition of recombinant human MAOA expressed in baculovirus infected in BTI cells using tyramine as substrate preincubated with enzyme for 30 mins followed by substrate addition and measured every 2.5 mins for 30 mins by Amplex-Red oxidation assay
T2 sequence (P21397 whole entry): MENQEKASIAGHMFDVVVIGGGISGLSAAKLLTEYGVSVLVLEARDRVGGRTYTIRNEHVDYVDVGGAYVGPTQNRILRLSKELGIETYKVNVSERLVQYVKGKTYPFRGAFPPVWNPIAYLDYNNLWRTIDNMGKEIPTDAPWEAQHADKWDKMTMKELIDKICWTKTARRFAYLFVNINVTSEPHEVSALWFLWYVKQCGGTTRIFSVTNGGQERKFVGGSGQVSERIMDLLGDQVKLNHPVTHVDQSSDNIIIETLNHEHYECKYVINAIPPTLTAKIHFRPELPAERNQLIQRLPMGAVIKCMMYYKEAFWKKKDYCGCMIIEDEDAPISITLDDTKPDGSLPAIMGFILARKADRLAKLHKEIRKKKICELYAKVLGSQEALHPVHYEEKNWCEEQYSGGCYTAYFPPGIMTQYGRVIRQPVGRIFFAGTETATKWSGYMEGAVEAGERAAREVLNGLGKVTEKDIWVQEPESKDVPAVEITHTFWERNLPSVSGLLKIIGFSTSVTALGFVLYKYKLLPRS

Protein-lysine 6-oxidase = target: T3, Protein-lysine 6-oxidase (Mus musculus, UniProt P28301); assay: Inhibition of LOX in mouse lung fibroblast cells using putrescine as substrate preincubated with enzyme for 30 mins followed by substrate addition and measured every 2.5 mins for 30 mins by Amplex-Red oxidation assay
T3 sequence (P28301 whole entry): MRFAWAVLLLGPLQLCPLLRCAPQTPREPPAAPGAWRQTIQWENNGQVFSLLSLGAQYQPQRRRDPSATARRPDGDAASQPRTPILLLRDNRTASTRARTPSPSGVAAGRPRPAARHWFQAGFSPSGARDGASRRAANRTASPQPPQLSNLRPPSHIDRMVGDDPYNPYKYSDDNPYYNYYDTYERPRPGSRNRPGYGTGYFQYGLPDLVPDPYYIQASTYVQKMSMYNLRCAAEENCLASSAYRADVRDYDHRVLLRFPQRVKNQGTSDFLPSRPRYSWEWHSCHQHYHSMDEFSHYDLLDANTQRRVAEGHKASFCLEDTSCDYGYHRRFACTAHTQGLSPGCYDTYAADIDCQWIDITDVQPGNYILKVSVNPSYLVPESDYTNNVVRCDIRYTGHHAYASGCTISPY
How it was run: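 LOX from conditioned medium of fibroblasts cultured from homogenized mouse lung, concentrated and isolated as for the human fibroblast enzyme, in 1.2 M urea/50 mM borate pH 8.2. 30 min preincubation with compound at 37 °C, then Amplex Red/HRP plus putrescine; fluorescence read every 2.5 min for 30 min.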

Lysyl oxidase homolog 2 = target: T4, Lysyl oxidase homolog 2 (Homo sapiens, UniProt Q9Y4K0); assay: Inhibition of recombinant human C-terminal His-tagged […] (1-774 residues) expressed in mouse myeloma cells assessed as inhibition of collagen oxidation measured every 1 min for 3 hrs by Amplex-Red oxidation assay; type: cell-based
T4 sequence (Q9Y4K0 whole entry): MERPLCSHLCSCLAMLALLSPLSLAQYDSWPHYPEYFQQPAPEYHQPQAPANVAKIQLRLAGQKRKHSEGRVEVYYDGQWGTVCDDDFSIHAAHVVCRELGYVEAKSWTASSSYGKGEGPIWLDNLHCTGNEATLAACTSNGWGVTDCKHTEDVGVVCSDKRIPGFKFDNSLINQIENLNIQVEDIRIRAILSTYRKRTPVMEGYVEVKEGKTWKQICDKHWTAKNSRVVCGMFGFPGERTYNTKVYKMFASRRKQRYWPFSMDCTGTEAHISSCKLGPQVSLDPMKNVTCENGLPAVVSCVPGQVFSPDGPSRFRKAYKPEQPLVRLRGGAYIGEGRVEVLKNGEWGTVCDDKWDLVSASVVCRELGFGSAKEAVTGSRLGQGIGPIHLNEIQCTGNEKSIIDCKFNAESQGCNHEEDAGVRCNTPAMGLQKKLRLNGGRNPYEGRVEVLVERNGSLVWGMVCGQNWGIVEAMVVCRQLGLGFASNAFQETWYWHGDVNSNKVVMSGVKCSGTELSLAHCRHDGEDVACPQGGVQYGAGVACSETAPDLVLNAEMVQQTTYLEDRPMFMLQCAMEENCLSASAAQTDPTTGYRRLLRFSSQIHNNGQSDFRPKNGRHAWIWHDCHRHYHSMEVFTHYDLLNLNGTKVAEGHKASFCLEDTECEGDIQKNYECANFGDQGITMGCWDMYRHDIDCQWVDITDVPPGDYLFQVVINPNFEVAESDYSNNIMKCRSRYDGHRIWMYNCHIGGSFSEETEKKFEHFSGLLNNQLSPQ
How it was run: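 Rat tail type I collagen (1.5 mg/mL in 50 mM borate pH 8.2) combined with rhLOXL2 with or without inhibitor (BAPN 100 µM control). Amplex Red (120 µM)/HRP (1.5 U/mL) mix added. Fluorescence read every 1 min for 3 h at 37 °C; slope from the linear 20-40 min phase used for IC50.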

[3] = Stability in rat plasma assessed as half life

SMILES: CCOC(=O)c1ccc2c(c1)c(-c1cccc(S(=O)(=O)N(C)C)c1)c(C)n2C/C(F)=C/CN.Cl
inhibition (Mus musculus): Active

IC50 ([1]; read-out: pIC50 (converted)): > 31.6 µM | IC50 ([2]; read-out: pIC50 (converted)): > 31.6 µM
SMILES: Cc1c(-c2cccc(S(=O)(=O)N(C)C)c2)c2ccccc2n1C/C(F)=C/CN.Cl

IC50 ([1]; read-out: IC50): > 30 µM | IC50 (Protein-lysine 6-oxidase): 1.75 µM | IC50 ([2]; read-out: IC50): > 30 µM | IC50 (Lysyl oxidase homolog 2): 0.013 µM | half-life [3]: > 2 h
SMILES: Cc1c(-c2cccc(S(=O)(=O)N(C)C)c2)c2cc(C(=O)O)ccc2n1C/C(F)=C/CN.Cl
